The source made the active and inactive calls. The calls are words filed in the database; no cut-off is given here.
Experiments:
[1] = biological target: T1, Delta-type opioid receptor (Homo sapiens, UniProt P41143); assay: Agonist activity at human opioid delta receptor expressed in HEK293 cells assessed as stimulation of [35S]-GTPgammaS binding at 10 uM; format: functional, cell-based
Summary of the method: (§1)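 Agonist mode: membranes from CHO (κ, μ) or HEK293 (δ) cells expressing cloned human receptors, no agonist added, tested at up to 10 μM. [35S]GTP-γ-S (0.5 nM final) binding in HEPES pH 7.4, MgCl2, NaCl, EDTA, DTT, 200 μM GDP. Read by WGA SPA beads after 2 h (δ) or 4 h (κ, μ) at room temperature, then 4 °C overnight.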

[2] = biological target: T2, Kappa-type opioid receptor (Homo sapiens, UniProt P41145); assay: Displacement of [3H]diprenorphine from human opioid kappa receptor expressed in CHO cells after 120 mins by scintillation counting; format: cell-based
T2 sequence (P41145 whole entry): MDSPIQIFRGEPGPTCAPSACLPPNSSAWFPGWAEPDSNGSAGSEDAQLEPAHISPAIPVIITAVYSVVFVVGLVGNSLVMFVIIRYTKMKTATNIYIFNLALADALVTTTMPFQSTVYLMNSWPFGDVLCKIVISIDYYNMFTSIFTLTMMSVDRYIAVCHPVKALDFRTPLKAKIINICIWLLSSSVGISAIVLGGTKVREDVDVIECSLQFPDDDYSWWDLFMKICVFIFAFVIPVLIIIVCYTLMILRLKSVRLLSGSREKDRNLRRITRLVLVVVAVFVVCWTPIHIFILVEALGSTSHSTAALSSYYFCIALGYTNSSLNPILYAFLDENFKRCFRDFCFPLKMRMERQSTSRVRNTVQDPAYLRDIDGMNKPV
Summary of the method: (§2)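 11-point curves, 0.01 nM–1 μM final. 120 min at 22 °C, then filtration and scintillation counting. Nonspecific binding set by 10 μM naltrexone. Four-parameter IC50; Ki by Cheng–Prusoff.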

[3] = biological target: T3, Mu-type opioid receptor (Homo sapiens, UniProt P35372); assay: Displacement of [3H]diprenorphine from human opioid mu receptor expressed in CHO cells after 120 mins by scintillation counting; format: cell-based; summary of the method: as §2
T3 sequence (P35372 whole entry): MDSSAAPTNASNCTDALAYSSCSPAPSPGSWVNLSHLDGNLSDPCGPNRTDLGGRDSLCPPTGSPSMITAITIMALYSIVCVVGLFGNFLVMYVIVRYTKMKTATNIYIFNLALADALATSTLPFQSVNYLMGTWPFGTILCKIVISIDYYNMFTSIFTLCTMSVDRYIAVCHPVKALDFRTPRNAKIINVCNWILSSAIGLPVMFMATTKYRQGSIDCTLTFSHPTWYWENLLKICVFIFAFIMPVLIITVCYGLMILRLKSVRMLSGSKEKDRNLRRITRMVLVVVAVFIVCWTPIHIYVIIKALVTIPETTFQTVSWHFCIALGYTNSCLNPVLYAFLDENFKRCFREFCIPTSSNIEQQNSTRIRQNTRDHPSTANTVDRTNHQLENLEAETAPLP

[4] = system: CHO; assay: Selectivity ratio of Ki for human opioid mu receptor expressed in CHO cells to Ki for human opioid kappa receptor expressed in CHO cells; format: cell-based
[5] = biological target: T1, Delta-type opioid receptor; assay: Displacement of [3H]diprenorphine from human opioid delta receptor expressed in HEK293 cells after 120 mins by scintillation counting; format: cell-based; summary of the method: as §2
[6] = system: HEK293; assay: Selectivity ratio of Ki for human opioid delta receptor expressed in HEK293 cells to Ki for human opioid kappa receptor expressed in CHO cells; format: cell-based
[7] = biological target: T3, Mu-type opioid receptor; assay: Agonist activity at human opioid mu receptor expressed in CHO cells assessed as stimulation of [35S]-GTPgammaS binding at 10 uM; format: functional, cell-based; summary of the method: as §1
[8] = biological target: T2, Kappa-type opioid receptor; assay: Agonist activity at human opioid kappa receptor expressed in CHO cells assessed as stimulation of [35S]-GTPgammaS binding at 10 uM; format: functional, cell-based; summary of the method: as §1
[9] = system: HEK293; assay: Selectivity ratio of Kb for human opioid delta receptor expressed in HEK293 cells to Kb for human opioid kappa receptor expressed in CHO cells; format: cell-based
Summary of the method: (§3)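 Kb ratios from antagonist [35S]GTP-γ-S SPA on CHO (κ, μ) or HEK293 (δ) membranes. Agonists at about 80% maximal: U69,593 300 nM (κ), DAMGO 1 μM (μ), DPDPE 30 nM (δ). 11-point curves, top 1 or 10 μM. Nonspecific binding: NorBNI, naltrexone or naltriben, each 10 μM. Kb = IC50/(1+D/EC50); geometric means with SEM.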

[10] = biological target: T1, Delta-type opioid receptor; assay: Antagonist activity at human opioid delta receptor expressed in HEK293 cells assessed as inhibition of DPDPE-induced [35S]GTP-gamma-S binding after 4 hrs by scintillation counting; format: functional, cell-based
[11] = system: CHO; assay: Selectivity ratio of Kb for human opioid mu receptor expressed in CHO cells to Kb for human opioid kappa receptor expressed in CHO cells; format: cell-based; summary of the method: as §3
[12] = biological target: T2, Kappa-type opioid receptor; assay: Antagonist activity at human opioid kappa receptor expressed in CHO cells assessed as inhibition of U69593-induced [35S]GTP-gamma-S binding after 4 hrs by scintillation counting; format: functional, cell-based
[13] = biological target: T3, Mu-type opioid receptor; assay: Antagonist activity at human opioid mu receptor expressed in CHO cells assessed as inhibition of DAMGO-induced [35S]GTP-gamma-S binding after 4 hrs by scintillation counting; format: functional, cell-based
[14] = system: Rattus norvegicus; assay: In vivo receptor occupancy of opioid kappa in iv dosed rat striatum after 40 mins by 3-Chloro-4-[4-[ [ (2S)-2-(3-pyridyl)pyrrolidin-1-yl]methyl]phenoxy]- benzamide displacement assay; format: functional
[15] = system: Rattus norvegicus; assay: Antinociceptive activity in po dosed rat assessed as reversal of agonist […]-induced pain by formalin test; format: functional
[16] = system: Rattus norvegicus; assay: Reversal of […] in po dosed rat; format: functional
[17] = system: Nucleic Acid; assay: Ratio of drug uptake in striatum to cerebellum in rat at 3 ug/kg, iv measured after 40 mins by LC/MS/MS analysis; format: ADME, organism-based; conditions: in vivo, 0.003 mg/kg
Summary of the method: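 Groups of four rats were given iv tracer and killed 20 or 40 min after dosing. Striatum (total binding) and cerebellum (nonspecific, null region) were extracted in acetonitrile/0.1% formic acid and quantified by LC/MS/MS. Binding potential was calculated as (striatum/cerebellum concentration) − 1.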

[18] = system: Striatum; assay: Drug uptake in rat striatum at 1 ug/kg, iv measured after 40 mins by LC/MS-MS analysis; format: ADME, organism-based; conditions: in vivo, 0.001 mg/kg
Summary of the method: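 Groups of four rats received a single iv tracer dose and were killed 20 or 40 min later. Striatum was weighed, homogenized in 4 volumes acetonitrile/0.1% formic acid and centrifuged. The supernatant was diluted and analysed by LC/MS/MS against standards spiked into naive rat brain. %SUV = tissue amount/injected dose × 100.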

T1 sequence (P41143 whole entry): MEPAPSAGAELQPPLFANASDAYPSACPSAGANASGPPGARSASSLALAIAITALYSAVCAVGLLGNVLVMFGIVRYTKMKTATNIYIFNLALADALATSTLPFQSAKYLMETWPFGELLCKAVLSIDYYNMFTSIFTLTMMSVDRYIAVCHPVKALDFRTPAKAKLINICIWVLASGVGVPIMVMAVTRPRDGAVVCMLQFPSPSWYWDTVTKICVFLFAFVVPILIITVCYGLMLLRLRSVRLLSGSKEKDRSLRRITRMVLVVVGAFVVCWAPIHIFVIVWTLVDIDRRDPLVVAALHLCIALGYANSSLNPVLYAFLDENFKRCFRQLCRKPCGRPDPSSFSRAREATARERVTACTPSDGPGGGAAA

Activity [1] | Ki [2] [µM] | Ki [3] [µM] | Ki [5] [µM] | Activity [7] | Activity [8] | Kb [10] [µM] | Kb [12] [µM] | Kb [13] [µM] | SUV [18] [%] | SMILES | Ratio Ki [4] | Ratio Ki [6] | Ratio [9] | Ratio [11] | ED50 [14] [mg/kg] | ED50 [15] [mg/kg] | ED50 [16] [mg/kg] | Ratio [17]
inactive | 0.0267 | 0.107 | > 0.5 | inactive | inactive | > 1 | 0.0152 | 0.0438 | – | CC1(C)CN(Cc2ccc(Oc3ccc(C(N)=O)cn3)cc2)[C@H]1c1ccccc1 | – | – | > 65 | 3 | – | – | – | –
inactive | 0.00105 | 0.0431 | > 0.5 | inactive | inactive | 0.338 | 0.00246 | 0.0366 | 270 | CC1(C)CN(Cc2ccc(Oc3ccc(C(N)=O)cn3)cc2)[C@@H]1c1ccccc1 | – | – | 137 | 15 | – | – | – | –
inactive | 0.00141 | 0.0527 | > 0.5 | inactive | inactive | – | – | – | – | CC1(C)CN(Cc2ccc(Oc3ccc(C(N)=O)cn3)cc2)C1c1ccccc1 (racemic) | – | – | – | – | – | – | – | –

Second part, the molecule before the results:

SMILES | Activity [1] | Ki [2] [µM] | Ki [3] [µM] | Ki [5] [µM] | Activity [7] | Activity [8] | Kb [10] [µM] | Kb [12] [µM] | Kb [13] [µM] | SUV [18] [%] | Ratio Ki [4] | Ratio Ki [6] | Ratio [9] | Ratio [11] | ED50 [14] [mg/kg] | ED50 [15] [mg/kg] | ED50 [16] [mg/kg] | Ratio [17]
NC(=O)c1ccc(Oc2ccc(CN3CCC[C@@H]3c3cccnc3)cc2)c(Cl)c1 | inactive | 0.0449 | > 0.5 | > 0.5 | inactive | inactive | – | – | – | – | > 11 | > 11 | – | – | – | – | – | –
NC(=O)c1ccc(Oc2ccc(CN3CCC[C@@H]3c3cccc(F)c3)cc2)c(F)c1 | inactive | 0.0537 | > 0.5 | > 0.5 | inactive | inactive | > 1 | 0.0887 | > 0.5 | – | > 9 | > 9 | > 5 | > 5 | – | – | – | –
NC(=O)c1ccc(Oc2ccc(CN3CCCC3c3ccccc3)cc2)nc1 (racemic) | inactive | 0.00921 | 0.232 | > 0.5 | inactive | inactive | 0.635 | 0.017 | 0.15 | – | 25 | > 50 | 37 | 9 | – | – | – | –
Cc1cc(C)cc([C@@H]2CCCN2Cc2ccc(Oc3ccc(C(N)=O)cc3F)cc2)c1 [ATICAPRANT] | inactive | 0.000949 | 0.0227 | – | inactive | inactive | 0.11 | 0.000813 | 0.0174 | – | 24 | 175 | 135 | 21 | – | – | – | –
NC(=O)c1ccc(Oc2ccc(CN3CCC[C@H]3c3cccc(F)c3)cc2)c(F)c1 | inactive | 0.000565 | 0.0358 | 0.211 | inactive | inactive | 0.293 | 0.00157 | 0.0213 | – | 63 | 373 | 187 | 14 | 0.06 | 0.24 | 30 | 0.2

From ChEMBL document CHEMBL1921714, “Discovery of aminobenzyloxyarylamides as κ opioid receptor selective antagonists: application to preclinical development of a κ opioid receptor antagonist receptor occupancy tracer” (J Med Chem, 2011)
